ChEMBL document CHEMBL1137101, “3-Hydroxy-4-arylsulfonyltetrahydropyranyl-3-hydroxamic acids are novel inhibitors of MMP-13 and aggrecanase” (Bioorg Med Chem Lett, 2004)

Tests used:
[1] = target: T1, A disintegrin and metalloproteinase with thrombospondin motifs 4 (Homo sapiens, UniProt O75173); assay: Inhibitory concentration against aggrecanase
T1 sequence (O75173 whole entry): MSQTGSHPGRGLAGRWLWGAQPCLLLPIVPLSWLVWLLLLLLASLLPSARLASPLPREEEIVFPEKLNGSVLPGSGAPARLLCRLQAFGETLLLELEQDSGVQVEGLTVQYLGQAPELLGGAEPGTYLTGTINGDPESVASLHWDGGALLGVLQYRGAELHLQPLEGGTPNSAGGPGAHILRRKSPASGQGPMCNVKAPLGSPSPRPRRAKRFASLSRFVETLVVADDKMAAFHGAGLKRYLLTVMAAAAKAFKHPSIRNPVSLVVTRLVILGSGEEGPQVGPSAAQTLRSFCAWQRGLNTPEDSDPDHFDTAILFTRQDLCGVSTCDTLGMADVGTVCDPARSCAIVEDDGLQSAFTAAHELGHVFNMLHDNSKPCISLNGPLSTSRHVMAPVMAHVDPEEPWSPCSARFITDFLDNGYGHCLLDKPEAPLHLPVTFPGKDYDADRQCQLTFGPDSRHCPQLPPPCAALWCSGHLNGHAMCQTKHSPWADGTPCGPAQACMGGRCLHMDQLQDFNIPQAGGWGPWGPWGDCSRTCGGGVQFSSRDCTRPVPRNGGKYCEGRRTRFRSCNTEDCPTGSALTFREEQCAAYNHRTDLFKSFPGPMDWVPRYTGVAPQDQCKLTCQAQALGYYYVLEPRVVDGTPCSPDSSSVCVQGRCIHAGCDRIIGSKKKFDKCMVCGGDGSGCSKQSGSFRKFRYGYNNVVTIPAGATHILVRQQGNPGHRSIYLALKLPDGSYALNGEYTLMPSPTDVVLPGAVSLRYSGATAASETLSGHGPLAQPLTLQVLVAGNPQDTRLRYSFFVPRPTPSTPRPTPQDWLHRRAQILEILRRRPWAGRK
Procedure, shortened: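 Cell-based assay in porcine chondrocytes. Aggrecan GAG chains labelled by culture with ³⁵S sulfate, then unincorporated label washed out. Aggrecan degradation stimulated with IL-1a (5ng/mL).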

[2] = target: Collagenase 3 (Homo sapiens, UniProt P45452); assay: Inhibitory concentration against matrix metalloprotease 13
[3] = target: T2, Interstitial collagenase (Homo sapiens, UniProt P03956); assay: Inhibitory concentration against matrix metalloprotease 1
T2 sequence (P03956 whole entry): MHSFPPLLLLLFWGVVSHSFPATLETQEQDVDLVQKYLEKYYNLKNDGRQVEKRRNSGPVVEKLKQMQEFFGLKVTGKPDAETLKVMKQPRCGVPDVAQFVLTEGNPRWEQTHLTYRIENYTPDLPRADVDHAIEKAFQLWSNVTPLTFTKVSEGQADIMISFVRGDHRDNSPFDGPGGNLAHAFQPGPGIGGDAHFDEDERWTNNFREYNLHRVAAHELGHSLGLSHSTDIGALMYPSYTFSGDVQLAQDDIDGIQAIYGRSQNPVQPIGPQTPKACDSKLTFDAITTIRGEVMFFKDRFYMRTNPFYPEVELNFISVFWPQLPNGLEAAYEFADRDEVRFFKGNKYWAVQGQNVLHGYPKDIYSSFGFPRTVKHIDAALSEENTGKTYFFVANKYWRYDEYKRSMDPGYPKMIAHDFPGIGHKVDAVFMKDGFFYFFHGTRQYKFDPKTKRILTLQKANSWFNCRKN

[4] = Inhibition of TNF alpha converting enzyme (TACE, ADAM17)
[5] = Half life in rat; format: ADME, organism-based; details: in vivo
Procedure, shortened: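 Rat PK after IV bolus of 5mg/kg in glycerol formal. Blood drawn from the jugular vein at 5, 15, 30 min and 1, 2, 4, 6, 8, 24 h. Plasma diluted with an equal volume of water, extracted with MTBE, drug measured by LC–MS/MS. Parameters from noncompartmental analysis.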

[6] = target: Matrix metalloproteinase-9 (Homo sapiens, UniProt P14780); assay: Inhibition of matrix metalloprotease 9
[7] = target: Stromelysin-1 (Homo sapiens, UniProt P08254); assay: Inhibition of matrix metalloprotease 3
[8] = target: Macrophage metalloelastase (Homo sapiens, UniProt P39900); assay: Inhibition of matrix metalloprotease 12
[9] = target: Matrix metalloproteinase-14 (Homo sapiens, UniProt P50281); assay: Inhibition of matrix metalloprotease 14
[10] = Oral bioavailability in rat; format: ADME, organism-based; details: in vivo
Procedure, shortened: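 Oral dose given to rat as a suspension in 0.5% aqueous methylcellulose.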

Sequence of Stromelysin-1 (P08254 whole entry): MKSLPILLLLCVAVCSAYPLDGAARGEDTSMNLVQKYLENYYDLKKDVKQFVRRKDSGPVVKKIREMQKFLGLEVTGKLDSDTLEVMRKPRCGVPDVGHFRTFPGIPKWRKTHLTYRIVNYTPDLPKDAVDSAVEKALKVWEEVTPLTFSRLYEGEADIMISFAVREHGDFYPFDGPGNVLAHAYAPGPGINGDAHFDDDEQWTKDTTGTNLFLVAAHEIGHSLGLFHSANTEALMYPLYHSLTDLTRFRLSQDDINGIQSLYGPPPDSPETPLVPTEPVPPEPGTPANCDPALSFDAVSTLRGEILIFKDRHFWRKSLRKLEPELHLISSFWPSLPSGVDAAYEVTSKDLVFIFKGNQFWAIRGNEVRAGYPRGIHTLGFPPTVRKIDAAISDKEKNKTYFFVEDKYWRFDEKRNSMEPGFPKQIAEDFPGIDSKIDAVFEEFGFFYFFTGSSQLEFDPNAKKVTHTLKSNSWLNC
Sequence of Macrophage metalloelastase (P39900 whole entry): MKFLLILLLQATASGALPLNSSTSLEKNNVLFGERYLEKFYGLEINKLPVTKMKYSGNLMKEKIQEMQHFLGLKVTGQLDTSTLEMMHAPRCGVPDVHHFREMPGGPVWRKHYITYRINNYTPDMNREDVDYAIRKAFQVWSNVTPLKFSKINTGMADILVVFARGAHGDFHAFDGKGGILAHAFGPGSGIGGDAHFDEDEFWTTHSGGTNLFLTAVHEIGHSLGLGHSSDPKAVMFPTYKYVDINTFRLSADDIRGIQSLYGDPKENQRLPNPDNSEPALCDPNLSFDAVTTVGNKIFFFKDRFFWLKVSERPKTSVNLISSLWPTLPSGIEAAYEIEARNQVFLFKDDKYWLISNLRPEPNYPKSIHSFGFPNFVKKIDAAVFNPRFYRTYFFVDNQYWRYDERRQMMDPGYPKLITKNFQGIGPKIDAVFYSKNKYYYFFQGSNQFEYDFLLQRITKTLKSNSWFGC
Sequence of Matrix metalloproteinase-9 (P14780 whole entry): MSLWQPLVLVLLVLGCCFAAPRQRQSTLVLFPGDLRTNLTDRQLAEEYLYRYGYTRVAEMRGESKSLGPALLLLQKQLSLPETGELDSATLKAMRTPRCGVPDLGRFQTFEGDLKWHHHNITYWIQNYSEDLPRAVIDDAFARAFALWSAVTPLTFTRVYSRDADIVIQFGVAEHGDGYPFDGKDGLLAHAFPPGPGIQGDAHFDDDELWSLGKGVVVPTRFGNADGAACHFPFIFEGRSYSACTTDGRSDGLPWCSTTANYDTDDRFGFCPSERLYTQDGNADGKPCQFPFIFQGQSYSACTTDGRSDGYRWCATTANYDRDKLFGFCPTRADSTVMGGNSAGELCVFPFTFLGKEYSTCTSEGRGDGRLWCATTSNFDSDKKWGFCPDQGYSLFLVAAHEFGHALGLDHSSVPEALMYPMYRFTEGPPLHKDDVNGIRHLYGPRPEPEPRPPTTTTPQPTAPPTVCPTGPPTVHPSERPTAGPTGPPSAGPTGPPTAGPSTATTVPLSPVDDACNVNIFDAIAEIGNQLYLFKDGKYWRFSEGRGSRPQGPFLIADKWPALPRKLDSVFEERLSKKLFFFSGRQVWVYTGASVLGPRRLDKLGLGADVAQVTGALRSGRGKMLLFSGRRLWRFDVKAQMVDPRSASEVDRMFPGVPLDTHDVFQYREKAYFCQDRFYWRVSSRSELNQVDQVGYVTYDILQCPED

Row | SMILES | IC50 [1] | IC50 [2] | IC50 [3] | further results
1 | O=C(NO)[C@@]1(O)COCC[C@H]1S(=O)(=O)c1ccc(OCc2ccccc2C(F)(F)F)cc1 | 220 nM | 28 nM | > 30000 nM | 
2 | Cc1ccc(C)c(COc2ccc(S(=O)(=O)[C@@H]3CCOC[C@]3(O)C(=O)NO)cc2)c1 | 26 nM | 300 nM | > 30000 nM | 
3 | CO[C@]1(C(=O)NO)COCC[C@H]1S(=O)(=O)c1ccc(OCc2ccc(Cl)cc2Cl)cc1 | 100 nM | 46 nM |  | 
4 | O=C(NO)[C@@]1(O)COCC[C@H]1S(=O)(=O)c1ccc(OCc2ccc(Cl)cc2)cc1 | 330 nM | 0.88 nM | 1400 nM | 
5 | O=C(NO)[C@@]1(O)COCC[C@H]1S(=O)(=O)c1ccc(OCc2cccc(Cl)c2Cl)cc1 | 140 nM | 15 nM | 13000 nM | 
6 | Cc1ccccc1COc1ccc(S(=O)(=O)[C@@H]2CCOC[C@]2(O)C(=O)NO)cc1 | 55 nM | 21 nM | 12000 nM | 
7 | CO[C@]1(C(=O)NO)COCC[C@H]1S(=O)(=O)c1ccc(OCc2ccccc2Cl)cc1 | 100 nM | 38 nM |  | 
8 | O=C(NO)[C@@]1(O)COCC[C@H]1S(=O)(=O)c1ccc(OCc2ccccc2Cl)cc1 | 40 nM | 2.7 nM | 2800 nM | 
9 | O=C(NO)[C@@]1(O)COCC[C@H]1S(=O)(=O)c1ccc(OCc2cccc(Cl)c2)cc1 | > 1000 nM | 2.4 nM | 7900 nM | 
10 | O=C(NO)[C@@]1(O)COCC[C@H]1S(=O)(=O)c1ccc(OCc2c(Cl)cccc2Cl)cc1 | > 1000 nM | > 300 nM | > 30000 nM | 
11 | Cc1ccc(Oc2ccc(S(=O)(=O)[C@@H]3CCOC[C@]3(O)C(=O)NO)cc2)cc1 | > 1000 nM | 1 nM | 120 nM | 
12 | Cc1ccc(COc2ccc(S(=O)(=O)[C@@H]3CCOC[C@]3(O)C(=O)NO)cc2)c(C)c1 | 370 nM | 17 nM | 19000 nM | 
13 | Cc1cccc(COc2ccc(S(=O)(=O)[C@@H]3CCOC[C@]3(O)C(=O)NO)cc2)c1 | > 1000 nM | 5 nM | 22000 nM | 
14 | Cc1cccc(-c2ccc(S(=O)(=O)[C@@H]3CCOC[C@]3(O)C(=O)NO)cc2)c1 | > 1000 nM | 0.43 nM | < 30 nM | 
15 | O=C(NO)[C@H]1C[C@@H](O)CCN1S(=O)(=O)c1ccc(OCc2ccccc2Cl)cc1 |  | 12 nM |  | IC50 [4]: 36 nM
16 | Cc1cccc(C)c1COc1ccc(S(=O)(=O)[C@@H]2CCOC[C@]2(O)C(=O)NO)cc1 | > 1000 nM | > 300 nM | > 30000 nM | 
17 | Cc1ccc(COc2ccc(S(=O)(=O)[C@@H]3CCOC[C@]3(O)C(=O)NO)cc2)cc1 | > 1000 nM | 1.3 nM | 5400 nM | 
18 | O=C(NO)[C@@]1(O)COCC[C@H]1S(=O)(=O)c1ccc(OCc2cc(Cl)ccc2Cl)cc1 | 87 nM | 13 nM | 27000 nM | 
19 | Cc1cccc(Oc2ccc(S(=O)(=O)[C@@H]3CCOC[C@]3(O)C(=O)NO)cc2)c1 | > 1000 nM | 1.1 nM | 270 nM | 
20 | Cc1ccccc1-c1ccc(S(=O)(=O)[C@@H]2CCOC[C@]2(O)C(=O)NO)cc1 | > 1000 nM | 140 nM | 10000 nM | 
21 | O=C(NO)[C@@]1(O)COCC[C@H]1S(=O)(=O)c1ccc(OCc2ccc(Cl)cc2Cl)cc1 | 8.1 nM | 0.95 nM | 920 nM | half-life [5]: 5 h; IC50 [6]: 5.3 nM; IC50 [7]: 55 nM; IC50 [8]: 0.95 nM; IC50 [9]: 150 nM; bioavailability [10]: 7%
22 | Cc1ccc(-c2ccc(S(=O)(=O)[C@@H]3CCOC[C@]3(O)C(=O)NO)cc2)cc1 | > 1000 nM | 0.39 nM | < 30 nM | 
23 | Cc1ccccc1Oc1ccc(S(=O)(=O)[C@@H]2CCOC[C@]2(O)C(=O)NO)cc1 | > 1000 nM | 9.8 nM | 4700 nM | 
